# Assay outcomes as filed in PubChem BioAssay.
# Rows were chosen to be rich in hits. Some 4.9% of all compounds tested hit in one or more screens of this group.
# NF-kB expr up: compounds increasing NF-kB expression in human neuronal cells. NF-kB reporter expression; hits give high values. fold change at 12.5 µM. 190,000 tested, 1.6% active. AID 1239; in the data active = fold change above about 3.3
# STAT1 inh: inhibitors of IFN-gamma induced STAT1 signaling; 200,000 tested, 0.35% active; inhibition, % at 5.5 µM; AID 920; NIH 3T3 STAT1-luciferase reporter, luminescence;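 active = inhibition above a set limit, the mean inhibition across all tested compounds plus 3 SD, cut at about 34% in these data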;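 also: 0% = IFN-gamma with DMSO and 100% = IFN-gamma with 300 µM nifuroxazide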
# STAT3 inh-1: reduces IL-6 driven STAT3 reporter signal; U3A cells, IL-6 STAT3-luciferase reporter, luminescence; host cell line lacks STAT1; inhibition, % at 5.5 µM; 190,000 tested, 0.89% active; AID 862;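 active = inhibition above the mean inhibition across all screened compounds plus 3 SD, cut at about 44% in these data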;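 also: 0% = DMSO only wells and 100% = 100 µM nifuroxazide control wells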
# STAT3 act: activators of IL-6 induced STAT3 signaling. 190,000 tested, 0.91% active. AID 871. activation (% of control), % at 5.6 µM. U3A cells, IL-6 STAT3-luciferase reporter, luminescence; 100% = signal with IL-6 EC80 alone;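 active = activation above the screen-wide mean of compound activation plus 3 SD, cut at about 130% in these data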;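 also: 0% = background luminescence of wells with medium and substrate only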
#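 Test system: Human STAT1-deficient U3A cells with stable STAT3-luciferase reporter | Also added: Interleukin-6, 33 ng/mL | Timing: Compound pre-incubation 1 h before IL-6, then 6 h stimulation at 37 °C | Technique: Luciferase reporter luminescence | Read-out: Percent of IL-6-only median luminescence | Benchmarks: IL-6-only wells as 100% reference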
# APP 5'UTR act: activates APP 5'UTR luciferase reporter | SH-SY5Y APP 5'UTR luciferase reporter, luminescence; zero percent = DMSO vehicle wells | activation, % at 2 µM | 190,000 tested, 1% active | AID 1276;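 active = activation above a set limit, based on mean plus 3 SD of controls, cut at about 140% in these data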
# STAT1 act: activators of IFN-gamma induced STAT1 signaling | activation (% of control), % at 5.5 µM | NIH 3T3 STAT1-luciferase reporter, luminescence; 100% = IFN-gamma alone, no compound | 200,000 tested, 2.6% active;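 active = activation above the screen-wide mean activation plus 3 SD, cut at about 130% in these data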;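 also: raw ratio to IFN-gamma control signal so 100% means no change and 0% no light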
# STAT3 inh-2: confirmation of STAT3 signaling inhibitors; shares compounds with STAT3 inh-1; U3A cells, IL-6 STAT3 luciferase reporter, luminescence; cell line lacks STAT1; inhibition, % at 5.7 µM; 1,200 tested, 45% active; AID 1265;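 active = inhibition above the hit cutoff computed for the primary STAT3 screen, cut at about 44% in these data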;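 also: 0% = IL-6 plus DMSO and 100% = IL-6 plus nifuroxazide control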
# NFkB inh 2: inhibits NF-kappaB, counter-screen to STAT3 inhibitors; inhibition, % at 5.7 µM; HEK293T NF-kB luciferase reporter, TNF-alpha induced; shares compounds with STAT3 inh-1; 1,200 tested, 36% active;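 active = inhibition above the mean of solvent-only control wells plus 3 SD, cutoff set per campaign, cut at about 13% in these data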;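 also: 0% = TNF-alpha with DMSO and 100% = TNF-alpha with MG high control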
# STAT1 inh 2: STAT1 inhibition in STAT3 inhibitor counter-screen | shares compounds with STAT3 inh-1 | NIH 3T3 STAT1-luciferase reporter, IFN-gamma induced, luminescence | inhibition, % at 5.7 µM | 1,200 tested, 27% active;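 active = inhibition above the mean plus 3 SD of solvent-only control wells, limit set per screening run, cut at about 16% in these data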;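 also: 0% = DMSO with IFN-gamma and 100% = nifuroxazide control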
# * marks the source's active call; other numbers are inactive results; · = not tested or not shown.
SMILES,NF-kB expr up,STAT1 inh,STAT3 inh-1,STAT3 act,APP 5'UTR act,STAT1 act,STAT3 inh-2,NFkB inh 2,STAT1 inh 2
O=C(Oc1ccc2ccccc2c1)c1ccco1,1.2,-8,3,101,-19,106,·,·,·
O=C(Nc1nc(-c2ccccc2)cs1)c1ccc(N2CCOCC2)c([N+](=O)[O-])c1,0.36,15,72*,38,-8,86,77*,23*,16*
O=C(Nc1ccc(-c2nc3ccccc3[nH]2)cc1)c1cccc(N2C(=O)CCC2=O)c1,1,2,-3,103,5,98,·,·,·
CCOC(=O)c1oc2ccc(S(=O)(=O)Nc3ccc4c(c3)n(C)c(=O)n4C)cc2c1C,0.49,16,60*,53,11,85,57*,10,14
CCOc1ccc(-c2c[n+]3c(n2-c2ccccc2)CCCCC3)cc1,0.54,28,56*,51,22,74,73*,5,28*
CCN1C(=O)c2cccc3c(NC(=O)c4ccc(OC)c(OC)c4)ccc1c23,0.72,11,24,84,1,90,·,·,·
COCCCn1c(C2CCCCC2)nc2oc3cc(OC)ccc3c(=O)c2c1=O,1.1,-10,10,93,-1,109,·,·,·
CCn1c2ccccc2c2cc(NC(=O)c3cccc(OC)c3OC)ccc21,1,0,7,93,19,100,·,·,·
CCc1nnc(NC(=O)c2sc3nc4c(cc3c2N)CCCCCC4)s1,2,-32,-4,105,12,128,·,·,·
O=C(Cc1ccc(Br)cc1)NC1CCSC1=O (configuration not stated),1.1,0,12,100,8,100,·,·,·
Cc1ccc(Cn2ccc(NC(=O)c3cc(-c4ccc(F)cc4)on3)n2)cc1,1.1,1,15,92,-17,99,·,·,·
NC(=O)c1ccc(-c2ncc(-c3ccccc3)o2)cc1,12*,32,54*,55,126,71,2,20*,-44
Cc1ccc(CSc2nnc(-c3ccccn3)n2C)cc1,1.6,-27,6,99,23,124,·,·,·
COc1ccc(N2CCN(C(=O)c3c(C)nn(-c4ccccc4)c3C)CC2)cc1,0.82,3,6,95,2,98,·,·,·
O=S(=O)(Nc1ccccc1N1CCCCC1)c1ccc(F)cc1F,1.1,7,-1,103,18,93,·,·,·
COc1ccc(N/C=C2\CCOC2=O)cc1,0.99,11,10,96,22,91,·,·,·
COCCn1c(C)cc(C2=NNC(=Nc3ccc(OC)cc3)SC2)c1C,0.85,-2,-9,112,-7,102,·,·,·
Cc1ccc2cc(C#N)c(NCCNC(=O)C3CC3)nc2c1C,0.87,8,56*,58,-10,93,14,-4,-8
COC(=O)c1ccc(-c2nc3cc(N)ccc3o2)cc1,2.3,3,59*,52,-31,106,31,1,-48
O=S(=O)(c1cccs1)N1CCN(CC(O)COc2cc(Cl)ccc2Cl)CC1 (configuration not stated),0.59,21,54*,57,2,81,35,15*,17*
CCOc1ccc(-n2c(-c3ccc(OC)cc3)c[n+]3c2CCCCC3)cc1,0.6,25,85*,29,-7,77,87*,15*,33*
C/C(=N/NC(=O)c1cccs1)c1cccc(N)c1,2.1,-25,11,93,111,121,·,·,·
CCN(CC)S(=O)(=O)c1ccc(Oc2ccc(S(=O)(=O)N(CC)CC)cc2)cc1,0.48,28,78*,35,0,76,68*,27*,26*
CCOC(=O)c1[nH]c2ccccc2c1NC(=O)C(C)(C)C,1,0,3,102,-20,100,·,·,·
c1ccc2oc(C3=NNC(=NC4CC4)SC3)cc2c1,2.4,-19,57*,51,·,117,23,-19,-54
SMILES,NF-kB expr up,STAT1 inh,STAT3 inh-1,STAT3 act,APP 5'UTR act,STAT1 act,STAT3 inh-2,NFkB inh 2,STAT1 inh 2
CC(C)n1c(NCCc2ccccc2)nc2c1c(=O)n(C)c(=O)n2C,0.56,31,45*,65,4,76,38,8,32*
Cn1nc(CC(=O)Nc2cccc3ncccc23)c2ccccc2c1=O,0.67,12,46*,66,13,89,33,5,17*
Cc1cnc(C(=O)Nc2ccc(F)c(F)c2)cn1,2.2,-19,15,92,6,118,·,·,·
Cc1ccc(Cl)cc1N1CCN(C(=O)CSc2nnc3n2C(C)(C)Cc2ccccc2-3)CC1,0.39,21,81*,36,-7,80,72*,15*,17*
Cc1ccc(CC(=O)Nc2ccncc2)cc1,0.91,29,46*,62,-11,73,52*,11,24*
O=C(CSc1nnc(-c2ccccc2)c(-c2ccccc2)n1)Nc1ccc(Br)cn1,0.89,11,-7,101,15,90,·,·,·
CCc1n[nH]c(=S)n1/N=C/c1cc(OC)cc([N+](=O)[O-])c1O,1.1,-11,-5,108,15,107,·,·,·
CCc1ccc(CNC(=O)c2cc3c(C)nc4ccccc4c3o2)cc1,0.46,18,52*,60,-8,84,39,4,13
Nc1nnc(/C=C/c2ccccc2)s1,1.2,-17,14,90,45,114,·,·,·
CCCC(=O)Nc1ccc(C(=O)Nc2cccc(OC)c2)cc1,1.4,-6,-3,107,35,106,·,·,·
c1ccc(-c2csc(NC3=NCCCCC3)n2)cc1,1.6,-24,-10,104,42,122,·,·,·
OC(COCC1CC=CCC1)Cn1cnc2ccccc21 (configuration not stated),1,0,0,99,13,100,·,·,·
CCn1c(-c2ccc(N(C)C)cc2)nc2ccccc21,2.9,-8,44*,64,96,108,16,-35,-36
COc1ccc(Cc2nnc(Nc3ccc4c(c3)OCCO4)[nH]c2=O)cc1,1.3,6,5,99,6,94,·,·,·
O=C(c1ccccc1)c1cnc(-c2ccc(Cl)cc2)s1,6.6*,-18,48*,64,123,116,21,-15,-70
CC(=O)c1c(C)[nH]c(C(=O)COc2cc(C)cc(C)c2)c1C,0.88,12,44*,66,9,89,36,7,12
